Assay results: ChEMBL document CHEMBL3351225, “Design, synthesis, and structure-activity and structure-pharmacokinetic relationship studies of novel [6,6,5] tricyclic fused oxazolidinones leading to the discovery of a potent, selective, and orally bioavailable FXa inhibitor” (J Med Chem, 2014)

Columns and labels:
Prothrombin = Prothrombin (Homo sapiens, UniProt P00734); assay: Inhibition of human factor 2a using L-pyro-Glu-Pro-ArgpNA, S-2366 chromogenic substrate
Outline: (§1)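 Human enzyme and inhibitor were premixed and preincubated, then the chromogenic substrate was added. Substrate levels: 300 μM S-2765 (FXa, trypsin); 200 μM S-2366 (FIIa); 2 mM S-2366 (FVIIa, FXIa). pNA release was monitored continuously at 405 nm for 20 min at 37 °C. IC50 was obtained by nonlinear regression.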

Coagulation factor X = Coagulation factor X (Homo sapiens, UniProt P00742); assay: Inhibition of human factor 10a using N-Z-D-Arg-Gly-Arg-pNA, S-2765 chromogenic substrate
Coagulation factor VII = target: T1, Coagulation factor VII (Homo sapiens, UniProt P08709); assay: Inhibition of human factor 7a using S-2366 chromogenic substrate; outline: as §1
T1 sequence (P08709 whole entry): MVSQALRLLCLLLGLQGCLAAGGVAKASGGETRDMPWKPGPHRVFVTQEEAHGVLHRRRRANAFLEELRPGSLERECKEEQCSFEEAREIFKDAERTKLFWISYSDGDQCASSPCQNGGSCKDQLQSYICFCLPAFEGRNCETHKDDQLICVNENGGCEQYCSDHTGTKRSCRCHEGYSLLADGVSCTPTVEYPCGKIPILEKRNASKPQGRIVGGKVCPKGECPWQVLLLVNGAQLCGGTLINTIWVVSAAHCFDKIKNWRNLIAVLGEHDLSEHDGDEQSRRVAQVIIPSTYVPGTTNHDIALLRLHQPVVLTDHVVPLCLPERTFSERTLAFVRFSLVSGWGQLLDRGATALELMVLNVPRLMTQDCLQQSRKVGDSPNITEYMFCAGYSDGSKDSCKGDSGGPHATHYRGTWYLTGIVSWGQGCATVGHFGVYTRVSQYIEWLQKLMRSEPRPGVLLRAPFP

Coagulation factor IX = Coagulation factor IX (Homo sapiens, UniProt P00740); assay: Inhibition of human factor 9a using CH3SO2-(D)CHG Gly-Arg-pNA, Biophen-CS51 chromogenic substrate
Trypsin = Trypsin (Homo sapiens, UniProt P07477+P07478+P35030); assay: Inhibition of human trypsin using N-Z-D-Arg-Gly-Arg-pNA, S-2765 chromogenic substrate; type: protein assay; outline: as §1
Coagulation factor XI = Coagulation factor XI (Homo sapiens, UniProt P03951); assay: Inhibition of human factor 11a using S-2366 chromogenic substrate; outline: as §1
Plasma [1] = assay: Anticoagulant activity in citrated rabbit plasma assessed as drug concentration required to double plasma clotting time preincubated for 10 mins at 37 degC by coagulometry; type: functional, Oryctolagus cuniculus
Outline: (§2)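 Test compound or DMSO added to citrated rabbit plasma (3.8% sodium citrate, 10:90 v/v) and preincubated 10 min at 37 °C. PT and aPTT clotting times measured on a coagulometer with commercial kits. Activity expressed as the concentration needed to double plasma clotting time (CT2, μM).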

Plasma [2] = assay: Anticoagulant activity in citrated rabbit plasma assessed as activated partial thromboplastin time preincubated for 10 mins at 37 degC by coagulometry; type: functional, Oryctolagus cuniculus; outline: as §2
[3] = Cmax in Sprague-Dawley rat at 10 mg/kg, po; type: ADME, organism-based; parameters: dose 10 mg/kg, route oral; conditions: in vivo
Outline: (§3)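 Male Sprague-Dawley rats, 200−220 g, four per group. Vehicle was 5% DMSO + 5% Tween-80 in 90% saline. The reference drug was given in 10% DMSO + 10% Tween-80 + 80% PEG400 (40% solution in saline). Serial retrobulbar vein samples were quantified by LC-MS. Parameters came from noncompartmental analysis of mean plasma concentrations.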

[4] = Tmax in Sprague-Dawley rat at 10 mg/kg, po; type: ADME, organism-based; parameters: dose 10 mg/kg, route oral; conditions: in vivo; outline: as §3
[5] = Elimination half life in Sprague-Dawley rat at 10 mg/kg, po; type: ADME, organism-based; parameters: dose 10 mg/kg, route oral; conditions: in vivo, read-out: beta t1/2 (converted); outline: as §3
[6] = Elimination half life in Sprague-Dawley rat at 3 mg/kg, iv; type: ADME, organism-based; parameters: dose 3 mg/kg, route intravenous; conditions: in vivo, read-out: beta t1/2 (converted); outline: as §3
[7] = AUC (0 to infinity) in Sprague-Dawley rat at 10 mg/kg, po; type: ADME, organism-based; parameters: time infinity, dose 10 mg/kg, route oral; conditions: plasma; outline: as §3
[8] = AUC (0 to infinity) in Sprague-Dawley rat at 3 mg/kg, iv; type: ADME, organism-based; parameters: time infinity, dose 3 mg/kg, route intravenous; conditions: plasma; outline: as §3
[9] = Plasma clearance in Sprague-Dawley rat at 3 mg/kg, iv; type: ADME, organism-based; parameters: dose 3 mg/kg, route intravenous; outline: as §3
[10] = Volume of distribution at steady state in Sprague-Dawley rat at 3 mg/kg, iv; type: ADME, organism-based; parameters: dose 3 mg/kg, route intravenous; conditions: in vivo, read-out: Vdss; outline: as §3
[11] = Oral bioavailability in Sprague-Dawley rat at 10 mg/kg; type: ADME, organism-based; conditions: in vivo; outline: as §3
[12] = Cmax in Sprague-Dawley rat at 3 mg/kg, po; type: ADME, organism-based; parameters: dose 3 mg/kg, route oral; conditions: in vivo
[13] = Tmax in Sprague-Dawley rat at 3 mg/kg, po; type: ADME, organism-based; parameters: dose 3 mg/kg, route oral; conditions: in vivo
[14] = Elimination half life in Sprague-Dawley rat at 3 mg/kg, po; type: ADME, organism-based; parameters: dose 3 mg/kg, route oral; conditions: in vivo, read-out: beta t1/2 (converted)
[15] = AUC (0 to infinity) in Sprague-Dawley rat at 3 mg/kg, po; type: ADME, organism-based; parameters: time infinity, dose 3 mg/kg, route oral; conditions: plasma
[16] = Oral bioavailability in Sprague-Dawley rat at 3 mg/kg; type: ADME, organism-based; conditions: in vivo
[17] = Cmax in Beagle dog at 1 mg/kg, po; type: ADME, organism-based, Canis lupus familiaris; parameters: dose 1 mg/kg, route oral; conditions: in vivo
Outline: (§4)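 Male dogs, three per group. Dosed orally at 1 mg/kg or by intravenous infusion at 0.5 mg/kg. Vehicle was 5% DMSO + 5% Tween-80 in 90% saline, or 10% DMSO + 10% Tween-80 + 80% PEG400 for the reference drug. Foreleg blood samples were quantified by LC-MS. Parameters came from noncompartmental analysis of mean plasma concentrations.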

[18] = Tmax in Beagle dog at 1 mg/kg, po; type: ADME, organism-based, Canis lupus familiaris; parameters: dose 1 mg/kg, route oral; conditions: in vivo; outline: as §4
[19] = Elimination half life in Beagle dog at 1 mg/kg, po; type: ADME, organism-based, Canis lupus familiaris; parameters: dose 1 mg/kg, route oral; conditions: in vivo; outline: as §4
[20] = Elimination half life in Beagle dog at 0.5 mg/kg, iv; type: ADME, organism-based, Canis lupus familiaris; parameters: dose 0.5 mg/kg, route intravenous; conditions: in vivo; outline: as §4
[21] = AUC (0 to infinity) in Beagle dog at 1 mg/kg, po; type: ADME, organism-based, Canis lupus familiaris; parameters: time infinity, dose 1 mg/kg, route oral; conditions: plasma; outline: as §4
[22] = AUC (0 to infinity) in Beagle dog at 0.5 mg/kg, iv; type: ADME, organism-based, Canis lupus familiaris; parameters: time infinity, dose 0.5 mg/kg, route intravenous; conditions: plasma; outline: as §4
[23] = Plasma clearance in Beagle dog at 0.5 mg/kg, iv; type: ADME, organism-based, Canis lupus familiaris; parameters: dose 0.5 mg/kg, route intravenous; outline: as §4
[24] = Volume of distribution at steady state in Beagle dog at 0.5 mg/kg, iv; type: ADME, organism-based, Canis lupus familiaris; parameters: dose 0.5 mg/kg, route intravenous; conditions: in vivo, read-out: Vdss; outline: as §4
[25] = Oral bioavailability in Beagle dog at 1 mg/kg; type: ADME, organism-based, Canis lupus familiaris; conditions: in vivo; outline: as §4
Rattus norvegicus [26] = assay: Antithrombotic activity in rat model of FeCl3-induced venous thrombosis assessed as reduction in thrombus formation dosed orally 60 mins before thrombus formation; conditions: po
Rattus norvegicus [27] = assay: Antithrombotic activity in rat model of arteriovenous shunt-induced thrombosis assessed as reduction in thrombus formation dosed orally 60 mins before shunt opening; conditions: po
Rattus norvegicus [28] = assay: Induction of tail bleeding in rat assessed as prolongation of bleeding time dosed orally 60 mins before surgery; type: organism-based; conditions: in vivo, po, 1 h
Outline: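 Anesthetized rats were dosed orally with compound suspended in 0.5% CMC-Na, or vehicle, 60 min before the tail was transected 4 mm from the tip. The tail was immersed vertically in saline at 37 °C. Bleeding time was taken as the point when flow ceased for >30 s, with a 30 min maximum.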

[29] = Cmax in Sprague-Dawley rat at 9 mg/kg, po; type: ADME, organism-based; parameters: dose 9 mg/kg, route oral; conditions: in vivo; outline: as §3
[30] = Tmax in Sprague-Dawley rat at 9 mg/kg, po; type: ADME, organism-based; parameters: dose 9 mg/kg, route oral; conditions: in vivo; outline: as §3
[31] = Elimination half life in Sprague-Dawley rat at 9 mg/kg, po; type: ADME, organism-based; parameters: dose 9 mg/kg, route oral; conditions: in vivo, read-out: beta t1/2 (converted); outline: as §3
[32] = Elimination half life in Sprague-Dawley rat at 4.5 mg/kg, iv; type: ADME, organism-based; parameters: dose 4.5 mg/kg, route intravenous; conditions: in vivo, read-out: beta t1/2 (converted); outline: as §3
[33] = AUC (0 to infinity) in Sprague-Dawley rat at 9 mg/kg, po; type: ADME, organism-based; parameters: time infinity, dose 9 mg/kg, route oral; conditions: plasma; outline: as §3
[34] = AUC (0 to infinity) in Sprague-Dawley rat at 4.5 mg/kg, iv; type: ADME, organism-based; parameters: time infinity, dose 4.5 mg/kg, route intravenous; conditions: plasma; outline: as §3
[35] = Plasma clearance in Sprague-Dawley rat at 4.5 mg/kg, iv; type: ADME, organism-based; parameters: dose 4.5 mg/kg, route intravenous; outline: as §3
[36] = Volume of distribution at steady state in Sprague-Dawley rat at 4.5 mg/kg, iv; type: ADME, organism-based; parameters: dose 4.5 mg/kg, route intravenous; conditions: in vivo, read-out: Vdss; outline: as §3
[37] = Oral bioavailability in Sprague-Dawley rat at 9 mg/kg; type: ADME, organism-based; conditions: in vivo; outline: as §3

Sequence of Coagulation factor X (P00742 41-179 limits assumed): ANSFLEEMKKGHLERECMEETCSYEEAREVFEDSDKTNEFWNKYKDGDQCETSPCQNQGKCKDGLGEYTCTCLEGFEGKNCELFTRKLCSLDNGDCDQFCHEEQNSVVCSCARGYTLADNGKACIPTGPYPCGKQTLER
Sequence of Coagulation factor X (P00742 235-488 limits assumed): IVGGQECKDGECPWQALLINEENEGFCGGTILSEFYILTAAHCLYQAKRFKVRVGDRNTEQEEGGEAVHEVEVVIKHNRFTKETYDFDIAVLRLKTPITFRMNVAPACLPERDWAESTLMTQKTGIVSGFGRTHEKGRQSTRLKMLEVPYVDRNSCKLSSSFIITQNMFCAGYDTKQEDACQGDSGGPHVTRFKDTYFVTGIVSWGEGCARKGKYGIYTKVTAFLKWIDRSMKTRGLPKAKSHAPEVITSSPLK
Sequence of Coagulation factor XI (P03951 19-387 limits assumed): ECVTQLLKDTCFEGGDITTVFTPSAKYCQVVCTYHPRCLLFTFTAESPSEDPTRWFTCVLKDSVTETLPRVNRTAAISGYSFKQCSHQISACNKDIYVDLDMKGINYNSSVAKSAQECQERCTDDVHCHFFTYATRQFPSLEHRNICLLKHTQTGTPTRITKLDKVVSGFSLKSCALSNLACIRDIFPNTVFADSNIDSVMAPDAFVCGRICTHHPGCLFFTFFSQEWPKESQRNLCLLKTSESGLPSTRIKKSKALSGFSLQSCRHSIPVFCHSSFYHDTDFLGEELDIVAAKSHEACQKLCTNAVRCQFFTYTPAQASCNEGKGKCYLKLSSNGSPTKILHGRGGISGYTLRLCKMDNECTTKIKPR
Sequence of Coagulation factor XI (P03951 388-625 limits assumed): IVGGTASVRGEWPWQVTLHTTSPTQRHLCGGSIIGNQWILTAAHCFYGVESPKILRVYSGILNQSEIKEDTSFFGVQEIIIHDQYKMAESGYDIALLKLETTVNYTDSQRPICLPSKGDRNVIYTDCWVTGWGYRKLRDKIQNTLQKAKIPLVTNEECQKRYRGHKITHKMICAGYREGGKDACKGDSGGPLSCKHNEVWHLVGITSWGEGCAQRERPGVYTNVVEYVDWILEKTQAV
Sequence of Coagulation factor IX (P00740 47-191 limits assumed): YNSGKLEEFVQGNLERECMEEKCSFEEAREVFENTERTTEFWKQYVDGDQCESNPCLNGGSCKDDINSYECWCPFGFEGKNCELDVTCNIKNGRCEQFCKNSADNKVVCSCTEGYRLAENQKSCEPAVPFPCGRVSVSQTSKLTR
Sequence of Coagulation factor IX (P00740 227-461 limits assumed): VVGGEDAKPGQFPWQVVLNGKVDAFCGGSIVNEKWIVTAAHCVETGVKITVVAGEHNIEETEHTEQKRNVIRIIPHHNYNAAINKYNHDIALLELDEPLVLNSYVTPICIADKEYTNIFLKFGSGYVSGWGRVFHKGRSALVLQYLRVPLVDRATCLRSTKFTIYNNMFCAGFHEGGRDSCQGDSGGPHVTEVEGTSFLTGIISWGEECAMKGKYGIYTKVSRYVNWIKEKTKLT

With `O=C(NC[C@@H]1OC(=O)N2c3ccc(N4CCOCC4=O)cc3NC[C@@H]12)c1ccc(Cl)s1` the IC50 (Prothrombin) was > 100 µM, the IC50 (Coagulation factor X) was 0.00506 µM and the IC50 (Coagulation factor VII) was > 100 µM. For the same compound, the IC50 (Coagulation factor IX) was > 100 µM, the IC50 (Trypsin) was > 100 µM and the IC50 (Coagulation factor XI) was > 100 µM. For the same compound, the Activity (Plasma [1]) was 0.48 µM, the 2aPTT (Plasma [2]) was 0.43 µM and the Cmax [3] was 565 ng/mL. It also gave a Tmax [4] of 0.44 h, a half-life [5] of 1.52 h and a half-life [6] of 0.86 h. It also gave an AUC(0-inf) [7] of 1350 ng·h/mL, an AUC(0-inf) [8] of 5700 ng·h/mL and a clearance [9] of 9.22 mL/min/kg. It also gave a Vd [10] of 0.199 L/kg and a bioavailability [11] of 6.8%.

For `O=C(NC[C@H]1CN(c2ccc(N3CCOCC3=O)cc2)C(=O)O1)c1ccc(Cl)s1` [RIVAROXABAN], the Activity (Plasma [1]) was 0.4 µM, the 2aPTT (Plasma [2]) was 0.32 µM and the Cmax [12] was 850 ng/mL. It also gave a Tmax [13] of 0.88 h, a half-life [6] of 1.27 h and a half-life [14] of 2.9 h. For the same compound, the AUC(0-inf) [8] was 9980 ng·h/mL, the AUC(0-inf) [15] was 2260 ng·h/mL and the clearance [9] was 5.05 mL/min/kg. The Vd [10] was 0.19 L/kg, the bioavailability [16] was 21.3% and the Cmax [17] was 333 ng/mL. For the same compound, the Tmax [18] was 0.7 h, the half-life [19] was 1.8 h and the half-life [20] was 2.4 h. For the same compound, the AUC(0-inf) [21] was 1000 ng·h/mL, the AUC(0-inf) [22] was 916 ng·h/mL and the clearance [23] was 10 mL/min/kg. It also gave a Vd [24] of 2.8 L/kg, a bioavailability [25] of 68% and an ED50 (Rattus norvegicus [26]) of 4.86 mg/kg. For the same compound, the ED50 (Rattus norvegicus [27]) was 3.72 mg/kg and the Activity (Rattus norvegicus [28]) was “Dose-dependent effect”.

With `CS(=O)(=O)c1ccccc1-c1ccc2c(c1)OC[C@H]1[C@H](CNC(=O)c3ccc(Cl)s3)OC(=O)N21` the IC50 (Coagulation factor X) was 0.0376 µM, the Activity (Plasma [1]) was 5.88 µM and the 2aPTT (Plasma [2]) was 4.65 µM. The Cmax [29] was 6760 ng/mL, the Tmax [30] was 1 h and the half-life [31] was 1.43 h. It also gave a half-life [32] of 0.88 h, an AUC(0-inf) [33] of 24500 ng·h/mL and an AUC(0-inf) [34] of 43900 ng·h/mL. It also gave a clearance [35] of 1.72 mL/min/kg, a Vd [36] of 0.169 L/kg and a bioavailability [37] of 27.3%.
